Columns and labels:
[1] = Genotoxicity in Salmonella typhimurium TA1535 harboring pSK1002 assessed as umu gene induction at 1 mg/ml in absence of Sprague-Dawley rat liver S9 fraction metabolic activation by SOS/umu assay relative to control; assay type: toxicity; details: salmonella enterica subsp. enterica serovar typhimurium, read-out: FC
Outline: (§1)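 umu induction in S. typhimurium TA1535/pSK1002, with or without S9 mix, in 96-well format. β-galactosidase read colorimetrically with ONPG substrate. Output given as relative units and induction factor (IF). The run is valid if positive controls reach IF ≥2. A compound counts as genotoxic at IF ≥2 at a concentration giving ≥80% bacterial survival.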

[2] = Genotoxicity in Salmonella typhimurium TA1535 harboring pSK1002 assessed as survival at 0.016 mg/ml in presence of Sprague-Dawley rat liver S9 fraction metabolic activation by SOS/umu assay relative to control; assay type: toxicity, subcellular; details: salmonella enterica subsp. enterica serovar typhimurium, read-out: Survival
Outline: (§2)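 Survival of S. typhimurium TA1535/pSK1002 exposed to a range of compound concentrations with or without S9 mix in 96-well format. Survival percentage measured as the cytotoxicity arm of the SOS/umu test. Concentrations with survival ≥80% are counted as non-cytotoxic.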

[3] = (§3) Toxicity in BALB/c mouse infected with Trypanosoma cruzi MHOM/Pe/2011/Arequipa;DTU 5 bloodstream trypomastigote assessed as decrease in serum alkaline phosphatase level in acute phase at 20 mg/kg/day, po administered for 5 consecutive days starting from day 8 post infection and measured at day 14 post infection by biochemical analysis relative to control; assay type: organism-based; design: scale not given: the % may be the effect or the level left; details: in vivo
Outline: (§4)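 Female BALB/c mice (10–12 weeks, 14–20 g; groups of three) were infected i.p. with 5 × 10^5 Arequipa bloodstream trypomastigotes. Dosing was oral at 20 mg/kg/day for 5 days, from day 8 pi (acute) or day 70 pi (chronic), as a 2 mg/ml suspension in 5% DMSO/0.5% HPMC; controls received vehicle. Cyclophosphamide 200 mg/kg i.p. was given at day 80 pi. Serum was collected 2 days post-treatment and at necropsy by cardiac puncture and compared with infected untreated controls.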

[4] = Genotoxicity in Salmonella typhimurium TA1535 harboring pSK1002 assessed as umu gene induction at 0.25 mg/ml in absence of Sprague-Dawley rat liver S9 fraction metabolic activation by SOS/umu assay relative to control; assay type: toxicity; details: salmonella enterica subsp. enterica serovar typhimurium, read-out: FC; outline: as §1
[5] = Genotoxicity in Salmonella typhimurium TA1535 harboring pSK1002 assessed as survival at 0.125 mg/ml in presence of Sprague-Dawley rat liver S9 fraction metabolic activation by SOS/umu assay relative to control; assay type: toxicity, subcellular; details: salmonella enterica subsp. enterica serovar typhimurium, read-out: Survival; outline: as §2
[6] = Genotoxicity in Salmonella typhimurium TA1535 harboring pSK1002 assessed as survival at 0.031 mg/ml in presence of Sprague-Dawley rat liver S9 fraction metabolic activation by SOS/umu assay relative to control; assay type: toxicity, subcellular; details: salmonella enterica subsp. enterica serovar typhimurium, read-out: Survival; outline: as §2
[7] = Genotoxicity in Salmonella typhimurium TA1535 harboring pSK1002 assessed as umu gene induction at 1 mg/ml in presence of Sprague-Dawley rat liver S9 fraction metabolic activation by SOS/umu assay relative to control; assay type: toxicity, subcellular; details: salmonella enterica subsp. enterica serovar typhimurium, read-out: FC; outline: as §1
[8] = Genotoxicity in Salmonella typhimurium TA1535 harboring pSK1002 assessed as umu gene induction at 0.5 mg/ml in presence of Sprague-Dawley rat liver S9 fraction metabolic activation by SOS/umu assay relative to control; assay type: toxicity, subcellular; details: salmonella enterica subsp. enterica serovar typhimurium, read-out: FC; outline: as §1
[9] = Genotoxicity in Salmonella typhimurium TA1535 harboring pSK1002 assessed as survival at 0.002 mg/ml in absence of Sprague-Dawley rat liver S9 fraction metabolic activation by SOS/umu assay relative to control; assay type: toxicity; details: salmonella enterica subsp. enterica serovar typhimurium, read-out: Survival
Outline: (§5)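 Salmonella typhimurium TA1535/pSK1002 was exposed to compounds at several concentrations with or without S9 mix, and bacterial survival % was measured. β-galactosidase induction was measured colorimetrically with ONPG substrate. Genotoxicity was counted where IF ≥ 2 at ≥80% survival; runs were valid if positive controls reached IF ≥ 2.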

[10] = Genotoxicity in Salmonella typhimurium TA1535 harboring pSK1002 assessed as survival at 0.063 mg/ml in absence of Sprague-Dawley rat liver S9 fraction metabolic activation by SOS/umu assay relative to control; assay type: toxicity; details: salmonella enterica subsp. enterica serovar typhimurium, read-out: Survival; outline: as §2
[11] = Genotoxicity in Salmonella typhimurium TA1535 harboring pSK1002 assessed as survival at 0.001 mg/ml in absence of Sprague-Dawley rat liver S9 fraction metabolic activation by SOS/umu assay relative to control; assay type: toxicity; details: salmonella enterica subsp. enterica serovar typhimurium, read-out: Survival; outline: as §5
[12] = Genotoxicity in Salmonella typhimurium TA1535 harboring pSK1002 assessed as survival at 0.008 mg/ml in absence of Sprague-Dawley rat liver S9 fraction metabolic activation by SOS/umu assay relative to control; assay type: toxicity; details: salmonella enterica subsp. enterica serovar typhimurium, read-out: Survival; outline: as §2
[13] = as §3, with “serum urea” for “serum alkaline phosphatase”, “measured on” for “measured at”, “day 100” for “day 14”; assay type: organism-based; design: scale not given: the % may be the effect or the level left; details: in vivo; outline: as §4
[14] = Genotoxicity in Salmonella typhimurium TA1535 harboring pSK1002 assessed as umu gene induction at 0.25 mg/ml in presence of Sprague-Dawley rat liver S9 fraction metabolic activation by SOS/umu assay relative to control; assay type: toxicity, subcellular; details: salmonella enterica subsp. enterica serovar typhimurium, read-out: FC; outline: as §1
[15] = Genotoxicity in Salmonella typhimurium TA1535 harboring pSK1002 assessed as umu gene induction at 0.031 mg/ml in presence of Sprague-Dawley rat liver S9 fraction metabolic activation by SOS/umu assay relative to control; assay type: toxicity, subcellular; details: salmonella enterica subsp. enterica serovar typhimurium, read-out: FC; outline: as §1
[16] = Genotoxicity in Salmonella typhimurium TA1535 harboring pSK1002 assessed as survival at 0.004 mg/ml in absence of Sprague-Dawley rat liver S9 fraction metabolic activation by SOS/umu assay relative to control; assay type: toxicity; details: salmonella enterica subsp. enterica serovar typhimurium, read-out: Survival; outline: as §2
[17] = target: Superoxide dismutase [Cu-Zn] (Homo sapiens, UniProt P00441); experiment: Inhibition of human erythrocyte CuZn-SOD
Superoxide dismutase [Cu-Zn], sequence (P00441 whole entry): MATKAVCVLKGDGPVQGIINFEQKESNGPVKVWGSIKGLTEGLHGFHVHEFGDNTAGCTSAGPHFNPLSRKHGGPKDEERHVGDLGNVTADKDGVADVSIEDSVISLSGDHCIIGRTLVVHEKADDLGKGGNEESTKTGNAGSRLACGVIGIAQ
Outline: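 Commercial human erythrocyte CuZn-SOD. Activity measured by the Beyer–Fridovich method, tested up to 50 µM.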

Trypanosoma cruzi = experiment: Inhibition of Trypanosoma cruzi MHOM/Pe/2011/Arequipa;DTU 5 epimastigote Fe-SOD at 6.3 uM relative to control
Outline: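 Fe-SOD excreted by exponentially growing T. cruzi Arequipa epimastigotes cultured in supplemented MTL at 28 °C. Protein quantified by Bradford. SOD activity measured by the Beyer–Fridovich method. IC50 from inhibition curves by nonlinear regression. Mean of three independent determinations ± standard deviation.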

[18] = Genotoxicity in Salmonella typhimurium TA1535 harboring pSK1002 assessed as umu gene induction at 0.001 mg/ml in presence of Sprague-Dawley rat liver S9 fraction metabolic activation by SOS/umu assay relative to control; assay type: toxicity, subcellular; details: salmonella enterica subsp. enterica serovar typhimurium, read-out: FC; outline: as §1
[19] = Genotoxicity in Salmonella typhimurium TA1535 harboring pSK1002 assessed as umu gene induction at 0.031 mg/ml in absence of Sprague-Dawley rat liver S9 fraction metabolic activation by SOS/umu assay relative to control; assay type: toxicity; details: salmonella enterica subsp. enterica serovar typhimurium, read-out: FC; outline: as §1
[20] = as §3, with “aspartate aminotransferase” for “alkaline phosphatase”, “chronic” for “acute”, “70” for “8”, “76” for “14”, “infection” for “infection by biochemical analysis”; assay type: organism-based; design: scale not given: the % may be the effect or the level left; details: in vivo; outline: as §4
[21] = as §3, with “as change” for “as decrease”, “serum alanine aminotransferase” for “serum alkaline phosphatase”, “measured on” for “measured at”, “day 100” for “day 14”; assay type: organism-based; details: in vivo; outline: as §4
[22] = Toxicity in BALB/c mouse infected with Trypanosoma cruzi MHOM/Pe/2011/Arequipa;DTU 5 bloodstream trypomastigote assessed as decrease in serum lactate dehydrogenase level in chronic phase at 20 mg/kg/day, po administered for 5 consecutive days starting from day 70 post infection measured on day 100 post infection relative to control; assay type: organism-based; design: scale not given: the % may be the effect or the level left; details: in vivo; outline: as §4

Row | SMILES | fold induction at 1 mg/ml [1] | viability at 0.016 mg/ml [2] [%] | Activity [3] | fold induction at 0.25 mg/ml [4] | viability at 0.125 mg/ml [5] [%] | viability at 0.031 mg/ml [6] [%] | fold induction at 1 mg/ml [7] | fold induction at 0.5 mg/ml [8] | viability at 0.002 mg/ml [9] [%] | viability at 0.063 mg/ml [10] [%] | viability at 0.001 mg/ml [11] [%] | viability at 0.008 mg/ml [12] [%] | Activity [13] | fold induction at 0.25 mg/ml [14] | fold induction at 0.031 mg/ml [15] | viability at 0.004 mg/ml [16] [%] | IC50 [17] [µM] | inhibition (Trypanosoma cruzi) [%] | fold induction at 0.001 mg/ml [18] | fold induction at 0.031 mg/ml [19] | also measured
1 | O=C(CCN1CCN(c2ccc(Cl)cc2)CC1)c1ccc(O)cc1 | 0.12 | 106 | <= 10% | 0.49 | 113 | 102 | 0.38 | 0.46 | 109 | 125 | 104 | 128 | <= 10% | 0.63 | 0.83 | 140 | > 50 | > 50 | 0.76 | 0.7 | Activity [20]: <= 10%
2 | O=C(Cn1ccnc1[N+](=O)[O-])NCc1ccccc1 [BENZNIDAZOLE] |  |  |  |  |  |  |  |  |  |  |  |  | <= 20% |  |  |  |  |  |  |  | Activity [21]: > 10%; Activity [22]: <= 10%
3 | O=C(CCN1CCN(c2ccc(C(F)(F)F)cc2)CC1)c1ccc(O)cc1 | 0.16 | 110 | <= 30% | 0.52 | 138 | 107 | 0.37 | 0.74 | 116 | 117 | 114 | 133 |  | 0.63 | 0.87 | 127 | > 50 | > 50 | 0.82 | 0.66 | Activity [21]: > 10%; Activity [22]: <= 30%; Activity [20]: <= 10%
